# In the library only some 2.3% were active in any assay of this set; here they are far more common.
# TRPC6 inh = mouse TRPC6 channel inhibitors, primary screen, cell-based, HEK293, membrane potential dye; actives 1.1% (n = 310,000); ACh-evoked depolarization; hits give low values; Short transient receptor potential channel 6 (Mus musculus), Q61143; AID 2553, 2010; B-score at 10 µM;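 active means B-score under library mean minus 3 SD, initial fluorescence not abnormally high, positive integrated signal ratio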;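 further: B-score derived from integrated fluorescence ratio over the kinetic read; more negative B-score means stronger inhibition of depolarization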
# TRPC4 inh = inhibitors of mouse TRPC4 channel, primary screen, Fluo4 calcium, HEK293 TRPC4beta/mu-opioid cells; B-score at 10 µM; DAMGO-evoked Fluo4 calcium flux; hits give low values; AID 2247, 2010; actives 0.39% (n = 300,000);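 active means B-score over 3 SD under the library average, no early fluorescence shift, positive overall ratio signal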
# Target sequence (Q9QUQ5 whole entry, looked up): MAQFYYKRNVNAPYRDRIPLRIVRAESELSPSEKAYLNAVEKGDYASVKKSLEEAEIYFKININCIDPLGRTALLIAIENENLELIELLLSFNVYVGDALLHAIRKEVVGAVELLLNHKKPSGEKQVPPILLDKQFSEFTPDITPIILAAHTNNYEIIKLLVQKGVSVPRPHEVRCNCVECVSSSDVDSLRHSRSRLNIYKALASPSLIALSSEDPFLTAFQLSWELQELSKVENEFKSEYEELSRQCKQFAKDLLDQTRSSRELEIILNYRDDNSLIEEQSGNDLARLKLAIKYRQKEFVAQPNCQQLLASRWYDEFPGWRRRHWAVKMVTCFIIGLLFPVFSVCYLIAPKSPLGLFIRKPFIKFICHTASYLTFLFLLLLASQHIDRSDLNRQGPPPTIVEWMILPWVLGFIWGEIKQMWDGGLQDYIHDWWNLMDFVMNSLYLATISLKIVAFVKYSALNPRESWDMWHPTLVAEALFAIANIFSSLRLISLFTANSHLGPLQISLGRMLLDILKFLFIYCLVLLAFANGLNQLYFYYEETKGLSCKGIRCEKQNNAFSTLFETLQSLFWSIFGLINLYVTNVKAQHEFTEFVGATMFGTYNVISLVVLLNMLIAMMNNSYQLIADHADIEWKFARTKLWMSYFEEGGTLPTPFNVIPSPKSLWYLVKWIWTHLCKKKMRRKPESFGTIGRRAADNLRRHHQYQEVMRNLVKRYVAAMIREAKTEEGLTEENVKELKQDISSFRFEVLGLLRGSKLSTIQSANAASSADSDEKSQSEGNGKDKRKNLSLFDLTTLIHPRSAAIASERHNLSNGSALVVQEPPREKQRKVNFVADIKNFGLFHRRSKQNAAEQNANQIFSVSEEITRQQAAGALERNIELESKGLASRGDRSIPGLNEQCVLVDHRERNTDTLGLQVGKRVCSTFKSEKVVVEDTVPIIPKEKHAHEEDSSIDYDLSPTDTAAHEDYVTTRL
#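 test system = HEK293 cells with stable TRPC4beta plus mu-opioid receptor expression | detection = Fluo4 Ca2+ flux fluorescence | read-out = integrated fluorescence ratio relative to baseline, converted to per-well B score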
# TRPC4 agonist = activators of mouse TRPC4 channel, primary screen, Fluo4 calcium, HEK293 TRPC4beta/mu-opioid cells; B-score at 10 µM; Short transient receptor potential channel 4 (Mus musculus), Q9QUQ5; AID 2237, 2010; Fluo4 calcium fluorescence; hits give high values; actives 0.49% (n = 310,000);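 active means B-score above 5 SD of library B-scores, and initial fluorescence ratio not above library mean plus 5 SD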;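 further: positive B-score marks a calcium rise read as TRPC4 activation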
#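 Assay system: HEK293 stable line with TRPC4beta plus mu-opioid receptor. Times: dye 45 min RT, read 110 s. Measured by: kinetic Fluo4 calcium fluorescence. Measure: B score of integrated ratio. Controls: assay buffer as low control, maximal DAMGO as high control.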
# TRPC6 act = mouse TRPC6 channel activators, primary screen, cell-based, HEK293, membrane potential dye; B-score at 10 µM; HEK293-TRPC6 membrane potential dye fluorescence; hits give high values; actives 0.13% (n = 310,000);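 active means B-score of the integrated fluorescence ratio above library mean plus 3 SD, and starting fluorescence ratio within library mean plus 5 SD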;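 further: higher score means more depolarization so channel activation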
# TRPC4 PAM = positive allosteric modulators of TRPC4, primary screen, cell-based, mouse TRPC4beta, HEK293 mu-opioid, Fluo-4 calcium; DAMGO EC20, Fluo-4 Ca2+ flux; hits give high values; Short transient receptor potential channel 4 (Mus musculus), Q9QUQ5; actives 0.42% (n = 310,000); AID 2227, 2009; B-score at 10 µM;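 active means B-score of calcium response area above 5 SD of library B-scores, with initial fluorescence ratio within 5 SD of library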;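 further: B-score of integrated fluorescence ratio over time as area under calcium response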
# Numbers without * were called inactive; i = inactive.
SMILES,TRPC6 inh,TRPC4 inh,TRPC4 agonist,TRPC6 act,TRPC4 PAM
NC(=O)c1nsc(C(=O)N(Cc2ccco2)C(C(=O)NCC2CCCO2)c2ccc(F)cc2)c1N (stereo not drawn),i,-6*,i,i,i
Cc1ccc(S(=O)(=O)NCCC(=O)NCC(c2ccco2)N2CCCCC2)cc1C (stereo not drawn),i,-6*,72*,i,i
COc1cc(C)c(Cl)cc1S(=O)(=O)N1CCSC1,i,i,i,i,i
COC(=O)C(=O)C/C(=N/Nc1ncnc2ccccc12)c1ccc(Cl)cc1,i,i,i,i,i
O=C(NCc1n[nH]c(=S)n1-c1ccc(Br)cc1)c1ccc(S(=O)(=O)N2CCCCC2)cc1,i,i,i,i,i
COc1ccc(-n2c(SCC(=O)Nc3cc(C)on3)nc3c([nH]c4ccccc43)c2=O)cc1OC,i,i,i,i,i
Cc1ccc(-n2nc(-c3cccs3)cc2C(=O)NCC2CCCO2)c(C)c1 (stereo not drawn),i,-7*,55*,i,i
c1ccc2cc(OCCCn3ccnc3)ccc2c1,i,i,53*,i,11*
Cc1cc(-c2ccccc2)n2nc(N)nc2n1,i,i,i,i,i
CCOc1ccc(C(=O)C(C)OC(=O)CN2C(=O)NC(C)(C)C2=O)cc1 (stereo not drawn),i,i,i,i,i
COC(=O)C1=C(C)N(Cc2cccnc2)C(=O)/C1=C\c1sccc1C,i,i,i,i,i
CCC(C)(C)n1nnnc1C(c1ccc(O)c(OC)c1)N1CCN(c2nc3ccccc3s2)CC1 (stereo not drawn),i,i,58*,i,i
Cc1cc(C(=O)Nc2ccc3c(c2)CCC3)ccc1[N+](=O)[O-],i,i,i,i,i
Nc1nnn(CC(=O)N/N=C/c2cccc(Cl)c2)n1,i,i,i,i,i
CCN(CC)C(=O)c1sc2nc(-c3ccccn3)[nH]c(=O)c2c1C,i,i,68*,i,i
CCCCn1c(SCC(=O)N2c3ccccc3Sc3ccccc32)nc2c1c(=O)n(C)c(=O)n2C,i,i,i,i,117*
Nc1cc(C(F)(F)F)ccc1Nc1ccccc1,i,-6*,i,i,i
O=C(Cc1cccc(F)c1F)NC1CCCN(Cc2ccc(Cl)cc2)C1 (stereo not drawn),i,i,106*,i,i
CC(C)c1ccc(/C=C/C(=O)NC2CCCCC2)cc1,i,i,i,i,i
CN(C)C(=O)c1ccc(NC(=O)CN2C(=O)NC3(CCCc4ccccc43)C2=O)cc1 (stereo not drawn),i,i,i,i,i
CC(NC(=O)c1ccc(Br)o1)C1CC2CCC1C2 (stereo not drawn),i,i,i,i,i
Cc1ncc(C[n+]2csc(CCOC(=O)CC34CC5CC(CC(C5)C3)C4)c2C)c(N)n1,i,i,i,i,i
Cc1csc(CN(C)C(=O)CC2C(=O)NCCN2Cc2ccc(Cl)c(F)c2)n1 (stereo not drawn),i,i,i,i,12*
CC(=O)NCc1ccc(C(=O)O)cc1,i,i,i,i,i
CSc1nsc(SCC(=O)Nc2ccccc2)n1,i,i,i,i,i
SMILES,TRPC6 inh,TRPC4 inh,TRPC4 agonist,TRPC6 act,TRPC4 PAM
c1ccc(CCNCCCOc2cccc3ccccc23)cc1,i,i,66*,i,i
CS(=O)(=O)N1N=C(c2cccs2)CC1c1ccco1 (stereo not drawn),i,i,i,i,i
COc1ccc(CN2CCNC(=O)C2CC(=O)NC2CCCC2)c(C)c1C (stereo not drawn),i,-6*,i,i,i
CSc1ccc(C(=O)NCC(c2ccco2)N(C)C)cc1[N+](=O)[O-] (stereo not drawn),i,i,293*,i,i
COC(=O)CCCCCN1C(=O)/C(=C\c2ccncc2)SC1=S,i,i,i,i,10*
O=C(CC1C(=O)NCCN1Cc1ccccn1)NCCc1ccccc1F (stereo not drawn),i,i,i,i,i
O=C(c1cccc(Cl)c1)N1CCC(=O)N(C(COCc2cccc(Cl)c2)Cc2ccccc2)CC1 (stereo not drawn),i,i,i,i,i
CCOC(=O)C1(Cc2ccccc2)CCN(CC2CC=CCC2)CC1 (stereo not drawn),i,-6*,i,i,i
COc1ccc(C2C(C(C)=O)=C(O)C(=O)N2c2ccc(Br)cc2)cc1 (stereo not drawn),i,-5*,i,i,i
CC1=CC(C2CC(=O)N(c3ccc(C)cc3)C2=O)CC2C(=O)N(c3ccc(C)cc3)C(=O)C12 (stereo not drawn),i,i,i,i,i
CCN(CC)CCOC(=O)C1(c2ccccc2)CCOCC1,i,i,60*,i,i
COc1ccc(N(C(=O)c2snc(C(N)=O)c2N)C(C(=O)NCc2ccc(F)cc2)c2ccc(C)o2)c(OC)c1 (stereo not drawn),i,i,i,i,i
O=C(CN1C(=O)COc2ccccc21)NCCCN1CCCC1,i,i,i,i,i
CN(C)S(=O)(=O)N1CCC(CCCC2CCN(S(=O)(=O)N(C)C)CC2)CC1,i,i,i,i,23*
COc1ccccc1N1CCN(CCCNC(=O)Nc2ccccc2)CC1,i,-6*,i,i,i
Cc1cccc(C(=O)NC(=S)NNC(=O)c2ccccc2Cl)c1,i,i,294*,i,i
COc1cc(-c2noc(C3CCCN(C(=O)c4ccccc4)C3)n2)cc(OC)c1OC (stereo not drawn),i,i,i,i,i
O=C(Nc1nc(-c2ccccn2)cs1)c1cccc(-n2cnnn2)c1,i,i,i,i,13*
CN(CCCNC(=O)c1ccc(/C=N/O)nc1)CCCN(C)Cc1ccccc1,i,i,i,i,13*
CN(C)C(CNC(=O)c1ccc(C(F)(F)F)cc1)c1ccco1 (stereo not drawn),i,-7*,86*,i,i
OC1(c2ccc(Cl)cc2)CN(c2ccccc2)C2=[N+]1CCS2 (stereo not drawn),i,i,75*,i,i
CCCCCCN(C(=O)CCCCCN1C(=O)NC(c2cccc([N+](=O)[O-])c2)C(C(=O)OCc2ccccc2)=C1C)C(C(=O)NCCCC)c1ccc(OCC(=O)OC)c(C(=O)OC)c1 (stereo not drawn),i,i,i,i,i
COc1ccc(-c2cc(CC3(C(=O)O)CCN(C(=O)OC(C)(C)C)CC3)on2)c(OC)c1,i,i,i,i,i
COc1ccc(Cl)cc1C(=O)NCCCn1ccnc1,i,i,i,i,i
OCC[C@@H]1C[C@@H](O)[C@H](O)[C@]2(Cc3ccccc3CO2)O1,i,i,i,i,i
CCC/C=N/NC(=O)C1COc2ccccc2O1 (stereo not drawn),i,i,i,i,i
